Assay results: paper PMC3348450 (Investigational New Drugs, 2011)

Experiments:
[1] = cited from earlier work
[2] = cited from earlier work; remark: listed apart in the source
[3] = Treatment-related adverse events; type: in vivo, human
Procedure, shortened: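 Adverse events were graded by CTCAE version 3.0 throughout both studies in 18 Japanese patients on the oral test compound, taken in the fed state. Study 1 gave 5 mg BID continuously, six patients first receiving a single 5-mg dose. Study 2 gave single 5-, 7- and 10-mg doses, then 5 mg BID. Titration was to 7 then 10 mg BID; reduction was to 3 or 2 mg BID.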

[4] = tested on: advanced malignant solid tumors; experiment: Preliminary antitumor activity; type: in vivo, human; settings: 11 of 17 evaluable patients who had a target lesion
[5] = Treatment-related laboratory abnormalities, phase I Study 1 and Study 2; type: in vivo, human; settings: treatment-related laboratory abnormality; pooled; N = 18
Procedure, shortened: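 Laboratory abnormalities were pooled across 18 Japanese patients with solid tumours from two studies. Patients took the oral test compound in the fed state: 5 mg BID continuous dosing, preceded by single doses in some patients (5 mg; or 5, 7 and 10 mg in Study 2). Dose could be raised to 7 then 10 mg BID, or cut to 3 or 2 mg BID for toxicity.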

[6] = cited from earlier work; remark: listed apart in the source
[7] = Plasma pharmacokinetics of axitinib; type: in vivo, human
thyroid gland = experiment: Thyroid function tests; type: in vivo, human; settings: two studies, 18 patients
Procedure, shortened: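 Study 1 measured TSH weekly in cycle 1, then every 2 weeks. Study 2 determined anti-TPO and antithyroglobulin antibody titres at screening, and measured TSH, free T3, free T4 and thyroglobulin weekly in cycle 1, then every 2 weeks. Study 2 also measured total cholesterol and CPK, monitored thyroid tests at every visit, and gave thyroid hormone replacement according to TSH to keep patients euthyroid.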

[8] = Study 2 (N = 6), four patients received thyroid hormone replacement therapy
[9] = treatment-related, pooled, N = 18

SMILES: CCN(CC)CCNC(=O)c1c(C)[nH]c(/C=C2\C(=O)Nc3ccc(F)cc32)c1C [sunitinib]
- Hypothyroidism and thyroid dysfunction, patients [1]: 36–85%
- Hemoglobin change in treated patients [2]: Elevation of hemoglobin

SMILES: CNC(=O)c1cc(Oc2ccc(NC(=O)Nc3ccc(Cl)c(C(F)(F)F)c3)cc2)ccn1 [sorafenib]
- Hypothyroidism and thyroid dysfunction, patients [1]: ~ 20%
- Hemoglobin change in treated patients [2]: Elevation of hemoglobin

SMILES: CNC(=O)c1ccccc1Sc1ccc2c(/C=C/c3ccccn3)n[nH]c2c1 [axitinib, Axitinib]
- Grade 3/4 fatigue, patients ([3]; 18 patients): 28%
- Grade 3/4 hypertension, patients ([3]; 18 patients): 33%
- Grade 3/4 fatigue, patients ([3]; Study 1): 42%
- Treatment-related fatigue, all grades ([3]; Study 1 (N = 12)): 10 (83) n (%)
- Treatment-related fatigue, grade 3/4 ([3]; Study 1 (N = 12)): 5 (42) n (%)
- Treatment-related fatigue, all grades [3, 8]: 5 (83) n (%)
- Treatment-related fatigue, grade 3/4 [3, 8]: 0 n (%)
- Anorexia, patients ([3]; treatment-related, 18 patients): 72%
- Diarrhea, patients ([3]; treatment-related, 18 patients): 67%
- Hand–foot syndrome, patients ([3]; treatment-related, 18 patients): 67%
- Hypertension, patients ([3]; treatment-related, 18 patients): 61%
- Fatigue, all grades ([3]; treatment-related, pooled Study 1 and Study 2, N = 18): 15 (83) n (%)
- Anorexia, all grades [3, 9]: 13 (72) n (%)
- Constipation, all grades [3, 9]: 7 (39) n (%)
- Diarrhea, all grades [3, 9]: 12 (67) n (%)
- Epistaxis, all grades [3, 9]: 5 (28) n (%)
- Hand–foot syndrome, all grades [3, 9]: 12 (67) n (%)
- Hand–foot syndrome, grade 3/4 [3, 9]: 1 (6) n (%)
- Headache, all grades [3, 9]: 4 (22) n (%)
- Hoarseness, all grades [3, 9]: 9 (50) n (%)
- Hypertension, all grades [3, 9]: 11 (61) n (%)
- Nausea, all grades [3, 9]: 4 (22) n (%)
- Rash, all grades [3, 9]: 6 (33) n (%)
- Stomatitis, all grades [3, 9]: 10 (56) n (%)
- Fatigue (all grades), patients ([3]; treatment-related, two studies, 18 patients): 83%
- Anemia ([3]; two phase I studies): not reported as an adverse event
- Evaluable patients with a reduction in tumor size [4]: 65%
- ALP increased, all grades [5]: 4 (22) n (%)
- AST increased, all grades [5]: 4 (22) n (%)
- Blood glucose increased, all grades [5]: 5 (28) n (%)
- Blood glucose increased, grade 3/4 [5]: 0 n (%)
- Hematuria, all grades [5]: 7 (39) n (%)
- Lipase increased, all grades [5]: 6 (33) n (%)
- Lipase increased, grade 3/4 [5]: 0 n (%)
- Lymphocyte count decreased, all grades [5]: 1 (6) n (%)
- Lymphocyte count decreased, grade 3/4 [5]: 0 n (%)
- Neutrophil count decreased, all grades [5]: 3 (17) n (%)
- Neutrophil count decreased, grade 3/4 [5]: 1 (6) n (%)
- Platelet count decreased, all grades [5]: 6 (33) n (%)
- Platelet count decreased, grade 3/4 [5]: 0 n (%)
- Proteinuria, all grades [5]: 9 (50) n (%)
- TSH decreased, all grades [5]: 4 (22) n (%)
- TSH increased, all grades [5]: 13 (72) n (%)
- Hemoglobin change in treated patients [2]: Elevation of hemoglobin
- Plasma exposure, fed state versus shorter fasting durations ([6]; 2 h before and 2 h after dosing, and 1 h before and 1 h after dosing): no difference in exposure
- Plasma exposure, fed state versus overnight fasting state ([6]; Western healthy volunteers): lower plasma exposure
- AUC ([7]; human, plasma, oral, 5 mg): 138 ng·h/mL
- Tmax ([7]; human, plasma, oral, 5 mg): 4.04 h
- half-life ([7]; human, plasma, oral, 10 mg): 4.8 to 5.9 h
- Time after administration at which plasma concentration reached maximum (Cmax) ([7]; single dose 5, 7, 10 mg, Study 2): ~ 4 h
- Dose linearity of plasma pharmacokinetics ([7]; single dosing of 5 mg, 7 mg and 10 mg): generally linear
- Patients with elevation of TSH above the upper limit of normal range (thyroid gland): 89%
